Data published in ChEMBL document CHEMBL3271979, “Inhibition of solid tumors by nitrosoureas. 1. Lewis lung carcinoma” (1977).
Calls of active or inactive are those of the source. No cut-off for these calls is given here.

Assays:
[1] = tested on: Mus musculus; assay: Antitumor activity against mouse advanced Lewis lung carcinoma allografted in BDF1 mouse assessed as disease cure at 93 mg/kg, ip administered as single dose on 7th day post-tumor implantation measured for 80 days post-drug treatment; format: functional, organism-based; set-up: dose 93 mg/kg
Outline: (§1)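 BDF1 mice (C57Blk/6 × DBA/2) implanted sc by trocar with about 40 mg Lewis lung tumor fragments from bacteriologically sterile donors. Advanced-disease groups held tumors of about 400 mg by day 6-7, sized by caliper (w = ab²/2). Single ip injection on day 7, in water or saline vehicle, at or below the LD10 in normal mice. Tumors measured at least twice weekly.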

[2] = tested on: Mus musculus; assay: Antitumor activity against mouse advanced Lewis lung carcinoma allografted in BDF1 mouse assessed as disease cure at 62 mg/kg, ip administered as single dose on 7th day post-tumor implantation measured for 80 days post-drug treatment; format: functional, organism-based; set-up: dose 62 mg/kg; outline: as §1
[3] = Antitumor activity against mouse advanced Lewis lung carcinoma allografted in BDF1 mouse assessed as increase in host life span at 93 mg/kg, ip administered as single dose on 7th day post-tumor implantation; format: functional; conditions: route intraperitoneal; outline: as §1
[4] = Antitumor activity against mouse advanced Lewis lung carcinoma allografted in BDF1 mouse assessed as increase in host life span at 62 mg/kg, ip administered as single dose on 7th day post-tumor implantation; format: functional; conditions: route intraperitoneal; outline: as §1
[5] = tested on: Mus musculus; assay: Antitumor activity against mouse advanced Lewis lung carcinoma allografted in BDF1 mouse assessed as complete regression of established tumor at 93 mg/kg, ip administered as single dose on 7th day post-tumor implantation; format: functional, organism-based; set-up: dose 93 mg/kg; outline: as §1
[6] = tested on: Mus musculus; assay: Antitumor activity against mouse advanced Lewis lung carcinoma allografted in BDF1 mouse assessed as complete regression of established tumor at 62 mg/kg, ip administered as single dose on 7th day post-tumor implantation; format: functional, organism-based; set-up: dose 62 mg/kg; outline: as §1
[7] = tested on: Mus musculus; assay: Antitumor activity against mouse advanced Lewis lung carcinoma allografted in ip dosed BDF1 mouse assessed as complete regression of established tumor administered as single dose on day 6 or 7 post-tumor implantation; format: functional, organism-based
Outline: (§2)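 BDF1 mice (C57Blk/6 × DBA/2) implanted sc by trocar with Lewis lung tumor fragments of about 40 mg, taken only from bacteriologically sterile donor tumors. Mice bearing tumors of about 400 mg (day 6-7) were selected. Each received a single ip dose on day 7, at or below the LD10 in normal mice. Groups were of 10 mice. Tumor weight was taken from calipers as w = ab²/2, measured at least twice weekly. Matched non-tumor mice served as toxicity controls.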

[8] = tested on: Mus musculus; assay: Antitumor activity against mouse advanced Lewis lung carcinoma allografted in ip dosed BDF1 mouse assessed as disease cure administered as single dose on day 6 or 7 post-tumor implantation; format: functional, organism-based; outline: as §2
[9] = Antitumor activity against mouse advanced Lewis lung carcinoma allografted in ip dosed BDF1 mouse assessed as increase in host lifespan administered as single dose on day 6 or 7 post-tumor implantation; format: functional
Outline: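 Advanced Lewis lung model: about 40 mg fragments implanted sc by trocar into BDF1 mice, and mice with tumors of about 400 mg (day 6-7) selected. Tumor weight from calipers, w = ab²/2. Agent given as one ip dose in distilled water or physiological saline. Nontumor-bearing mice received matching doses as toxicity controls.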

[10] = tested on: Mus musculus; assay: Antitumor activity against mouse advanced Lewis lung carcinoma allografted in BDF1 mouse assessed as disease cure at 11 mg/kg, ip administered as single dose on 7th day post-tumor implantation measured for 80 days post-drug treatment; format: functional, organism-based; set-up: dose 11 mg/kg; outline: as §2
[11] = Antitumor activity against mouse advanced Lewis lung carcinoma allografted in BDF1 mouse assessed as increase in host life span at 11 mg/kg, ip administered as single dose on 7th day post-tumor implantation; format: functional; conditions: route intraperitoneal; outline: as §1
[12] = tested on: Mus musculus; assay: Antitumor activity against mouse advanced Lewis lung carcinoma allografted in BDF1 mouse assessed as disease cure at 9 mg/kg, ip administered as single dose on 7th day post-tumor implantation measured for 80 days post-drug treatment; format: functional, organism-based; set-up: dose 9 mg/kg; outline: as §2
[13] = Antitumor activity against mouse advanced Lewis lung carcinoma allografted in BDF1 mouse assessed as increase in host life span at 9 mg/kg, ip administered as single dose on 7th day post-tumor implantation; format: functional; conditions: route intraperitoneal; outline: as §1
[14] = tested on: Mus musculus; assay: Antitumor activity against mouse advanced Lewis lung carcinoma allografted in BDF1 mouse assessed as complete regression of established tumor at 9 mg/kg, ip administered as single dose on 7th day post-tumor implantation; format: functional, organism-based; set-up: dose 9 mg/kg; outline: as §2
[15] = Antitumor activity against mouse early Lewis lung carcinoma allografted in BDF1 mouse assessed as increase in host life span at 20 mg/kg, ip administered as single dose on 1 or 2 days post-tumor implantation; format: functional; conditions: route intraperitoneal
Outline: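 BDF1 mice (C57Blk/6 × DBA/2) implanted sc by trocar with ~40 mg Lewis lung tumor fragments from bacteriologically sterile donor tumors. Single ip dose on day 1 or 2, as a solution or suspension in water (CMC or gum acacia) or saline (HPC or Tween 80). Read-out is […]. Same-dose toxicity controls were run in nontumor-bearing mice.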

[16] = Antitumor activity against mouse early Lewis lung carcinoma allografted in BDF1 mouse assessed as increase in host life span at 13 mg/kg, ip administered as single dose on 1 or 2 days post-tumor implantation; format: functional; conditions: route intraperitoneal
Outline: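 Early disease: BDF1 mice carrying sc trocar implants of about 40 mg Lewis lung fragments. One ip dose given on day 1 or 2 after implant, in distilled water or saline, at ≤0.5 ml. Endpoints were % increase in life-span of dying animals and delay in days for the primary tumor to reach 1 g. Untreated controls served as reference.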

[17] = tested on: Mus musculus; assay: Antitumor activity against mouse advanced Lewis lung carcinoma allografted in BDF1 mouse assessed as disease cure at 30 mg/kg, ip administered as single dose on 7th day post-tumor implantation measured for 80 days post-drug treatment; format: functional, organism-based; set-up: dose 30 mg/kg; outline: as §2
[18] = tested on: Mus musculus; assay: Antitumor activity against mouse advanced Lewis lung carcinoma allografted in BDF1 mouse assessed as disease cure at 20 mg/kg, ip administered as single dose on 7th day post-tumor implantation measured for 80 days post-drug treatment; format: functional, organism-based; set-up: dose 20 mg/kg; outline: as §2
[19] = Antitumor activity against mouse advanced Lewis lung carcinoma allografted in BDF1 mouse assessed as increase in host life span at 30 mg/kg, ip administered as single dose on 7th day post-tumor implantation; format: functional; conditions: route intraperitoneal; outline: as §1
[20] = Antitumor activity against mouse advanced Lewis lung carcinoma allografted in BDF1 mouse assessed as increase in host life span at 20 mg/kg, ip administered as single dose on 7th day post-tumor implantation; format: functional; conditions: route intraperitoneal; outline: as §1
[21] = Antitumor activity against mouse early Lewis lung carcinoma allografted in BDF1 mouse assessed as time delay in tumor growth at 13 mg/kg, ip administered as single dose on 1 or 2 days post-tumor implantation; format: functional; conditions: route intraperitoneal
Outline: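 Sc trocar implants of about 40 mg Lewis lung fragments in BDF1 mice. A single ip injection was given on day 1 or 2, in water or physiological saline, at ≤0.5 ml. Tumor size came from caliper length and width as w = ab²/2, measured at least twice weekly. Growth delay is the extra days taken to reach 1 g, compared with untreated controls.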

[22] = (§3) Antitumor activity against mouse early Lewis lung carcinoma allografted in ip dosed BDF1 mouse assessed as disease cure administered as single dose on 1 or 2 days post-tumor implantation measured for 80 days post-drug treatment; format: functional
Outline: (§4)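 BDF1 mice implanted sc by trocar with ~40 mg Lewis lung fragments from sterile donor tumors. A single ip dose was given on day 1 or 2 after implant, in water or saline vehicle. Cures were scored in animals observed for at least 80 days after treatment. Drug-toxicity controls were matched non-tumor-bearing mice monitored for body weight and deaths.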

[23] = Ratio of ED50 for antitumor activity against mouse L1210 cells allografted in ip dosed mouse to LD10 for mouse
[24] = tested on: Mus musculus; assay: Antitumor activity against mouse advanced Lewis lung carcinoma allografted in BDF1 mouse assessed as disease cure at 144 mg/kg, ip administered as single dose on 7th day post-tumor implantation measured for 80 days post-drug treatment; format: functional, organism-based; set-up: dose 144 mg/kg; outline: as §2
[25] = Antitumor activity against mouse advanced Lewis lung carcinoma allografted in BDF1 mouse assessed as increase in host life span at 144 mg/kg, ip administered as single dose on 7th day post-tumor implantation; format: functional; conditions: route intraperitoneal; outline: as §1
[26] = tested on: Mus musculus; assay: as §3; format: functional; outline: as §4
[27] = tested on: Mus musculus; assay: Antitumor activity against mouse early Lewis lung carcinoma allografted in ip dosed BDF1 mouse administered as single dose on 1 or 2 days post-tumor implantation measured for 80 days post-drug treatment; format: functional, organism-based; outline: as §4
[28] = Antitumor activity against mouse advanced Lewis lung carcinoma allografted in BDF1 mouse assessed as increase in host life span at 29 mg/kg, ip administered as single dose on 7th day post-tumor implantation; format: functional; conditions: route intraperitoneal; outline: as §1

**Q.** Which results are given for `Cc1ccc(S(=O)(=O)NC(=O)N(CCCl)N=O)cc1`?
**A.** Activity [1]: inactive; Activity [2]: inactive; ILS at 93 mg/kg [3]: 28%; ILS at 62 mg/kg [4]: 28%; inhibition [5]: inactive; inhibition [6]: inactive; inhibition [7]: inactive; Activity [8]: inactive; ILS [9]: >25%

**Q.** Which Activity [10] does the source give for `O=NN(CCCl)C(=O)NC1CCS(=O)(=O)CC1` here?
**A.** inactive

**Q.** And the ILS at 11 mg/kg [11]?
**A.** 27%

**Q.** And the inhibition [7]?
**A.** inactive

**Q.** What about the Activity [8] of the same molecule?
**A.** inactive

**Q.** And the ILS [9]?
**A.** >25%

**Q.** With `O=NN(CCF)C(=O)NC1CC2CCC1C2` (stereo not drawn) as the molecule, how does the Activity [12] read?
**A.** inactive

**Q.** And the ILS at 9 mg/kg [13]?
**A.** 40%

**Q.** What about the inhibition [14] of the same molecule?
**A.** inactive

**Q.** Which ILS at 20 mg/kg [15] does the source give for `O=NN(CCCl)C(=O)N[C@H]1CC[C@@H](C(=O)O)CC1` here?
**A.** 0%

**Q.** And the ILS at 13 mg/kg [16]?
**A.** 35%

**Q.** What about the Activity [17] of the same molecule?
**A.** inactive

**Q.** And the Activity [18]?
**A.** inactive

**Q.** What about the ILS at 30 mg/kg [19] of the same molecule?
**A.** 79%

**Q.** What about the ILS at 20 mg/kg [20] of the same molecule?
**A.** 90%

**Q.** What about the Time [21] of the same molecule?
**A.** 23 days

**Q.** And the Activity [22]?
**A.** >50%

**Q.** What about the Ratio [23] of the same molecule?
**A.** 0.6

**Q.** What about the inhibition [7] of the same molecule?
**A.** Active

**Q.** What about the Activity [8] of the same molecule?
**A.** inactive

**Q.** With `O=NN(CCCl)C(=O)NC1C2CC3CC(C2)CC1C3` (stereo not drawn) as the molecule, how does the Activity [24] read?
**A.** inactive

**Q.** And the ILS at 144 mg/kg [25]?
**A.** 19%

**Q.** What about the Activity [26] of the same molecule?
**A.** inactive

**Q.** What about the Activity [27] of the same molecule?
**A.** inactive

**Q.** What about the Ratio [23] of the same molecule?
**A.** 0.6

**Q.** What about the inhibition [7] of the same molecule?
**A.** Active

**Q.** And the Activity [8]?
**A.** inactive

**Q.** What does the source list for `CCOC(=O)[C@H]1CC[C@H](NC(=O)N(CCCl)N=O)CC1`?
**A.** ILS at 30 mg/kg [19]: 68%; ILS at 29 mg/kg [28]: 75%; Activity [8]: Active
